Bioassay records as filed in PubChem.
KCNK9 block: blocks the human KCNK9 two-pore domain potassium channel. 310,000 tested, 1.2% active. B-score at 10 µM. AID 488922. HEK293 KCNK9, FluxOR thallium flux fluorescence; stronger effect = lower value. Q9NPC2;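 active means ratio B-score over 3 SD below the library mean, with starting fluorescence within 5 SD of its mean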;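 further: negative B-score means less thallium flux so channel inhibition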
KCNK3 inh: human KCNK3 channel inhibition, primary screen; CHO-KCNK3 thallium flux, FluxOR fluorescence; stronger effect = lower value; B-score at 10 µM; AID 602410; O14649; 340,000 tested, 0.84% active;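 active means B-score under library mean minus 4 SD, starting fluorescence ratio at most library mean plus 5 SD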;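 further: more negative B-score means stronger inhibition of thallium flux through KCNK3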
hERG rescue: hERG (human) protection from proarrhythmic block; CHO-hERG, FluxOR thallium flux, dofetilide IC70 present; activation (rescue from dofetilide block), less the hit threshold, % at 10 µM; 310,000 tested, 0.51% active; AID 1511;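 active means activation above the mean of controls blocked by dofetilide plus 5 SD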;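 further: thallium influx through hERG after potassium depolarization seen as dye fluorescence rise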
KCNQ1 act: potentiators or activators of human KCNQ1 potassium channel; 310,000 tested, 0.35% active; CHO-K1 KCNQ1, thallium flux FluxOR fluorescence; stronger effect = higher value; B-score at 10 µM; P51787;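 active means fluorescence ratio B-score, a plate-corrected score, at least three library SD, with initial intensity B-score within 5 SD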
Target sequence (P51787 whole entry, looked up): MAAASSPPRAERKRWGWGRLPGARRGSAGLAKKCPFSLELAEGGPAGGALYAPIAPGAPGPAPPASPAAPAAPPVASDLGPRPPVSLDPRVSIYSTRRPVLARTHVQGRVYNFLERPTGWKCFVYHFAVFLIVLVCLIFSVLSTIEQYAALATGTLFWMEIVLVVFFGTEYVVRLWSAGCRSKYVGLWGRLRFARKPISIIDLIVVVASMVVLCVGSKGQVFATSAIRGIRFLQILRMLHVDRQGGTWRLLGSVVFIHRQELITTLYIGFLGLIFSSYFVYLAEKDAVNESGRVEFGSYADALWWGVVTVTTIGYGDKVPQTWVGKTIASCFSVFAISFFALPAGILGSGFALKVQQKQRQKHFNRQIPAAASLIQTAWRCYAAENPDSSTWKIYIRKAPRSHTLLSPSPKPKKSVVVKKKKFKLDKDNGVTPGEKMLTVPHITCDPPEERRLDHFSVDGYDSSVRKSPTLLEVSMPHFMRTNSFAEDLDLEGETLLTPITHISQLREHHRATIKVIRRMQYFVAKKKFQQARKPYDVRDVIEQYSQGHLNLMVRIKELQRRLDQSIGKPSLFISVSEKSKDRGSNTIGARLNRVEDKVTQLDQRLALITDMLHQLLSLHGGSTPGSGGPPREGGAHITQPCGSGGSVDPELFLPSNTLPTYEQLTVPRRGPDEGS
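Doses: Single concentration per compound, DMSO matched to controls | Test system: KCNQ1-transfected CHO-K1 cells | Timing: 90 min dye loading and 20 min compound exposure, both at room temperature | Measured by: Kinetic FluxOR thallium fluorescence, 10-s 1-Hz baseline, 110-s post-stimulus read | Medium: Assay buffer with matched DMSO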
KCNQ1 block: blocks the human KCNQ1 potassium channel | P51787 | CHO-K1 KCNQ1, FluxOR thallium flux fluorescence; stronger effect = higher value | B-score at 10 µM | 310,000 tested, 1.3% active;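 active means compounds whose thallium flux B-score, printed positive for inhibition, exceeds three library SD while starting fluorescence stays within three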;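 further: channel opened by potassium depolarization with thallium stimulus after 20 min compound exposure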
Kir21 inh: Kir2.1 (mouse) channel inhibition; P35561; B-score at 10 µM; HEK293-Kir2.1, FluxOR thallium flux fluorescence; stronger effect = lower value; 310,000 tested, 0.85% active;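 active means fluorescence ratio B-score at or below minus 3 SD of library scores, with starting-brightness B-score within 2 SD, cut at about -4.2 in these data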;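 further: channel flux triggered by added potassium and thallium sulfate stimulus; B-score of peak minus minimum fluorescence over baseline after thallium stimulus; more negative B-score means stronger Kir2.1 block with less thallium influx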
KCNK9 inh conf: human KCNK9 inhibitor confirmation; shares compounds with KCNK9 block; HEK293 KCNK9 cells, FluxOR thallium flux fluorescence; inhibition, % at 10 µM; 4,900 tested, 43% active;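 active means thallium signal inhibited by more than 5 SD of the compound-free buffer control wells, on both duplicate plates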;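 further: 0% = assay buffer control wells without compound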
Kir2-1 spec: selectivity of KCNK9 modulators against mouse Kir2.1; Kir2.1 cells, FluxOR thallium flux fluorescence; shares compounds with KCNK9 block; inhibition, % at 10 µM; AID 492993; 4,900 tested, 4% active;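 active means thallium signal drop more than 5 SD beyond the mean of the no-compound control wells, seen in both duplicate plates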;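 further: signal is fluorescence rise after thallium addition divided by baseline fluorescence; plate controls were assay buffer only for no effect and full block by chlorpromazine control for full effect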
HEK293 Tl ctr: second counter-screen for KCNK9 modulators: effect in non-induced cells; non-induced KCNK9-HEK293, FluxOR thallium flux; AID 492997; 4,900 tested, 40% active; inhibition, % at 10 µM; shares compounds with KCNK9 block;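 active means thallium signal drop beyond 5 SD of the untreated control mean, on both duplicate plates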;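 further: plate controls were buffer only IC0 wells for no effect and SID17386958 at its maximal inhibitory level for full effect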
Active calls of the source: *; i = inactive; · = not tested or not shown. Hits are enriched below; roughly 3.7% of the tested compounds scored in any of these assays.

SMILES	KCNK9 block	KCNK3 inh	hERG rescue	KCNQ1 act	KCNQ1 block	Kir21 inh	KCNK9 inh conf	Kir2-1 spec	HEK293 Tl ctr
CCN(CC(=O)Nc1ccc(NC(C)=O)cc1)C(=O)/C=C/c1ccc(C)o1	·	i	·	·	·	·	·	·	·
Cc1cc(C(=O)Cn2nc(C(=O)O)c3ccccc3c2=O)c(C)n1-c1ccc(OC(F)F)cc1	i	i	-5	i	i	-0.67	i	i	i
N#CCCn1cc(/C=N/NC(=O)c2ccncc2)c(-c2ccc(F)cc2)n1	i	i	-1	i	i	-2.5	·	·	·
CCc1ccc(C(=O)NNC(=O)[C@H](C)NC(=O)c2ccco2)cc1	·	i	·	·	·	·	·	·	·
COc1ccc(OC)c(CN2CCCC(C(=O)c3ccccc3SC)C2)c1 (stereo not given)	i	i	-13	i	i	-1.7	i	i	i
Cc1cc(Cl)ccc1C(=O)C1CCCN(C(=O)c2ccoc2)C1 (stereo not given)	i	i	-6	i	i	0.3	i	i	i
Fc1ccc(-c2nc3c(Cl)cc(C(F)(F)F)cn3c2Cl)cc1	i	i	-12	i	i	1.6	·	·	·
C=C(CN(C)C)C(=O)c1ccc2c(c1)OCO2	·	i	·	·	·	·	·	·	·
CC(C)(C)c1ccc(NC(=S)NCc2cccs2)cc1	i	i	-6	i	i	-1.2	·	·	·
c1csc(-c2nc(N3CCOCC3)c3ccccc3n2)c1	i	i	-6	i	i	-0.15	·	·	·
COc1ccc2[nH]c(C)c(CCN(Cc3cccs3)C(=S)Nc3ccc(F)cc3)c2c1	-12*	-17*	-7	i	6*	1.4	42%*	i	27%*
CC(=O)Nc1ccc([N+](=O)[O-])cn1	-8.4*	i	-5	i	i	-0.24	i	i	i
CCOC(=O)CSc1nc(-c2ccccc2)nc2ccccc12	i	i	-9	i	i	0.66	·	·	·
Cc1ccc2cccc(N=Cc3c(C)[nH]n(-c4ccccc4)c3=O)c2n1	-10*	i	-2	i	i	-0.02	47%*	i	i
CC[C@]12c3[nH]c4cc(-c5ccco5)ccc4c3CCN1C(=O)[C@@H](CC(=O)NCCCN(C)C)C[C@@H]2C(=O)N1CCN(C(=O)c2ccco2)CC1	·	i	·	·	·	·	·	·	·
CCOC(=O)C1=C(C)N=C2SC(C(=O)OC)=CC(=O)N2C1c1cccc(OC)c1 (stereo not given)	i	i	-5	i	i	-0.51	·	·	·
COC(=O)C1=C(C)N=C2SC(C#N)=C(N)N2C1c1cc(OC)c(OC)c(OC)c1 (stereo not given)	i	i	-5	i	i	0.39	·	·	·
O=C(c1ccc(NS(=O)(=O)c2ccccc2)cc1)N1CCN(c2ccccc2)CC1	·	i	·	·	·	·	·	·	·
CC(C)c1ccc(OCC(=O)N2CCc3ccccc3C2)cc1	i	i	-4	i	i	2.4	i	i	i
CCOC(=O)c1ccccc1NC(=O)COC(=O)CCC(=O)c1ccc(C)cc1	i	i	-16	i	i	-1.7	·	·	·
CCCCN(C(=O)CCCc1nc2ccccc2c(=O)[nH]1)c1c(N)n(CC(C)C)c(=O)[nH]c1=O	·	i	·	·	·	·	·	·	·
COc1ccc(S(=O)(=O)n2ccc(-c3cnc(-c4ccccc4)s3)n2)cc1	-10*	i	-8	i	i	-0.32	i	i	31%*
Cc1ccsc1/C=N/N1CCN(C2c3ccccc3-c3ccccc32)CC1	i	i	-5	i	i	-2.8	i	i	27%*
